Data: PMC9290582 (British Journal of Clinical Pharmacology, 2021)
Values belong to the compound of their own block, whether it stands above or below them.

Columns and labels:
[1] = Population pharmacokinetic analysis; assay type: in vivo, human; conditions: for CL/F, apparent clearance / Vp/F, apparent peripheral volume of distribution: parent; for Covariate effect ECOG 2—CL/F / Covariate effect Healthy subject—CL/F / Covariate effect Healthy subject—Vp/F / Covariate effect PPI—F1 (relative bioavailability): relative change (1 + estimate)
Method in brief: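 Model: 2-compartment, 5-transit absorption chain, first-order absorption and elimination. Metabolite formation was CL/F × fraction metabolized, fixed at 0.4. BSV and BOV were exponential; residual error was additive on log scale. Precision was checked by bootstrap.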

[2] = Model-predicted steady-state exposure and covariate effects; assay type: in vivo, human; conditions: for Reduction of AUC24h,ss by coadministration of PPIs: population PK study; for Exposure lower with concomitant PPI use: relative to a reference patient
Method in brief: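 Exposure simulated stochastically from the final population PK model at 100 mg BID. AUC24h,ss and Cmax,ss were reported as model-predicted medians (90% prediction interval) relative to a reference patient: B-cell malignancy, ECOG PS 0 or 1, no concomitant PPI. A covariate effect was deemed not relevant if its change and 95% CI fell within 0.8–1.25.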

[3] = test system: Bruton tyrosine kinase (BTK); conditions: cited from earlier work
[4] = cited from earlier work
[5] = healthy subjects; ref data on file; cited from earlier work
[6] = cited from earlier work; remark: listed apart in the source
[7] = high-calorie meal vs. fasting conditions; cited from earlier work
[8] = bootstrap 50th [2.5th, 97.5th percentile]
[9] = final model fixed effect, estimate (%RSE)
[10] = final model, bootstrap 50th [2.5th, 97.5th percentile]
[11] = relative to a reference cancer population

BSV CLM/F [1, 8]: 13.1 [9.22, 20.2] CV% | BSV QM/F [1, 8]: 40 [23.8, 59.2] CV% | BSV VcM/F [1, 8]: 53.3 [36.9, 71.1] CV% | BSV VpM/F [1, 8]: 21.2 [15.3, 41.2] CV% | BSV CLM/F ([1]; estimate (%RSE)): 11.8 (21.1) CV% | BSV QM/F ([1]; estimate (%RSE)): 40.7 (14.4) CV% | BSV VcM/F ([1]; estimate (%RSE)): 47.2 (12.1) CV% | BSV VpM/F ([1]; estimate (%RSE)): 19.2 (30.5) CV% | CLM/F, apparent clearance metabolite [1, 9]: 21.8 (1.98) L/h | VcM/F, apparent central volume of distribution metabolite [1, 9]: 22.7 (6.66) L | VpM/F, apparent peripheral volume of distribution metabolite [1, 9]: 89.2 (4.58) L | CLM/F, apparent clearance metabolite [1, 10]: 21.6 [20.2, 22.6] L/h | VcM/F, apparent central volume of distribution metabolite [1, 10]: 22.7 [19.5, 25.8] L | VpM/F, apparent peripheral volume of distribution metabolite [1, 10]: 88.1 [77.6, 97] L | Reduction of AUC24h,ss by coadministration of PPIs [2]: 36% | Exposure lower with concomitant PPI use [2]: 36%
SMILES: CC#CC(=O)NCCCC(=O)c1nc(-c2ccc(C(=O)Nc3ccccn3)cc2)c2c(N)nccn12 [ACP‐5862]
Potency for BTK inhibition relative to acalabrutinib [3]: approximately half as potent as acalabrutinib | Mean exposure relative to that of acalabrutinib [4]: approximately 2 fold

BOV F1 (between-occasion variability, relative bioavailability) [1, 8]: 55.3 [50.4, 61.1] CV% | BOV MTT (between-occasion variability) [1, 8]: 119 [104, 137] CV% | BSV CL/F (between-subject variability) [1, 8]: 24.1 [20.4, 28] CV% | BSV Vc/F [1, 8]: 284 [225, 367] CV% | BSV Vp/F [1, 8]: 33.9 [25, 42.4] CV% | BOV F1 (between-occasion variability, relative bioavailability) ([1]; estimate (%RSE)): 56.1 (1.80) CV% | BOV MTT (between-occasion variability) ([1]; estimate (%RSE)): 118 (2.39) CV% | BSV CL/F (between-subject variability) ([1]; estimate (%RSE)): 23.8 (5.86) CV% | BSV Vc/F ([1]; estimate (%RSE)): 270 (6.51) CV% | BSV Vp/F ([1]; estimate (%RSE)): 33.7 (6.96) CV% | Ka, first-order absorption rate constant [1, 9]: 1.48 (2.63) h^−1 | MTT, mean transit time [1, 9]: 0.459 (4.16) h | CL/F, apparent clearance [1, 9]: 134 (1.97) L/h | Vp/F, apparent peripheral volume of distribution [1, 9]: 110 (3.45) L | Ka, first-order absorption rate constant [1, 10]: 1.48 [1.41, 1.55] h^−1 | MTT, mean transit time [1, 10]: 0.460 [0.426, 0.492] h | CL/F, apparent clearance [1, 10]: 132 [126, 139] L/h | Vp/F, apparent peripheral volume of distribution [1, 10]: 108 [97.6, 120] L | Covariate effect ECOG 2—CL/F [1, 8]: −0.158 [−0.274, −0.032] | Covariate effect Healthy subject—CL/F [1, 8]: 0.467 [0.367, 0.569] | Covariate effect Healthy subject—Vp/F [1, 8]: −0.554 [−0.6, −0.496] | Covariate effect PPI—F1 (relative bioavailability) [1, 8]: −0.368 [−0.49, −0.228] | Covariate effect ECOG 2—CL/F ([1]; estimate (%RSE)): −0.171 (36.2) | Covariate effect Healthy subject—CL/F ([1]; estimate (%RSE)): 0.467 (19.3) | Covariate effect Healthy subject—Vp/F ([1]; estimate (%RSE)): −0.556 (5.59) | Covariate effect PPI—F1 (relative bioavailability) ([1]; estimate (%RSE)): −0.358 (7.01) | BOV on MTT ([1]; remaining variability in absorption not related to PPIs): 118% | Reduction of AUC24h,ss by coadministration of PPIs [2]: 36% | AUC24h,ss higher in subjects with ECOG PS ≥ 2 [2, 11]: 21% | AUC24h,ss lower in healthy subjects [2, 11]: 32% | Cmax,ss higher in subjects with ECOG PS ≥ 2 [2, 11]: 14% | Cmax,ss lower in healthy subjects [2, 11]: 24% | Exposure lower with concomitant PPI use [2]: 36%
SMILES: CC#CC(=O)N1CCC[C@H]1c1nc(-c2ccc(C(=O)Nc3ccccn3)cc2)c2c(N)nccn12 [acalabrutinib]
Decrease of AUC on coadministration with omeprazole (PPI) [5]: 43% | Solubility dependence on pH [6]: decreases with increasing gut pH | Effect of a high-calorie meal on Cmax [7]: delayed and decreased | Effect of a high-calorie meal on mean AUC [7]: similar
